Test results reported in ChEMBL document CHEMBL5696442, “Discovery of type II inhibitors of TGFβ-activated kinase 1 (TAK1) and mitogen-activated protein kinase kinase kinase kinase 2 (MAP4K2)” (J Med Chem, 2015).

Tests used:
[1] = target: Proto-oncogene tyrosine-protein kinase Src (Homo sapiens, UniProt P12931); experiment: Inhibition of SRC ACT labeling site in human A-375 cells at 5 uM by KiNativ Profiling analysis relative to control; format: cell-based
[2] = target: T1, Aurora kinase A (Homo sapiens) (UniProt O14965); experiment: Inhibition of AurA ATP Loop labeling site in human A-375 cells at 5 uM by KiNativ Profiling analysis relative to control; format: cell-based
T1 sequence (whole entry): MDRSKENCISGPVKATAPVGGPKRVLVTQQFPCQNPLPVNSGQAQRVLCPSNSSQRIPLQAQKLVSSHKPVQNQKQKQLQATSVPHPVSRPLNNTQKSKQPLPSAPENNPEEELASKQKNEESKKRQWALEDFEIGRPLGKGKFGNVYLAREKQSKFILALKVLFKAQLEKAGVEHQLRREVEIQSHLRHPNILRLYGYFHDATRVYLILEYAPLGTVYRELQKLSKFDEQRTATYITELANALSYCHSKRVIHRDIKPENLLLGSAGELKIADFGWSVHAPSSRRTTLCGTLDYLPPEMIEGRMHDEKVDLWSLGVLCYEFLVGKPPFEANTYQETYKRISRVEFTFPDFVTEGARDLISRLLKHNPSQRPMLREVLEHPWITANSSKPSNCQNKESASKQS
Method in brief: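 Live A375 melanoma cells were treated with compound at 5 or 0.5 μM, then lysed. The lysates were labeled with a lysine-reactive ATP or ADP-biotin probe. Kinase protection from probe labeling was measured by KiNativ.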

[3] = target: T2, DNA-PK/Ku70/Ku85 (Homo sapiens) (UniProt P78527+P12956+P13010); experiment: Inhibition of DNAPK ATP labeling site harbouring GHDEREHPFLVKGGEDLR in human A-375 cells at 5 uM by KiNativ Profiling analysis relative to control; format: cell-based
Method in brief: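 A375 melanoma cells treated live with compound at 5 μM, then lysed. Lysates were labeled with a lysine-reactive ATP or ADP-biotin probe (KiNativ). Read-out is how well the compound protects each kinase labeling site from probe labeling.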

[4] = target: T3, Mitogen-activated protein kinase kinase kinase 3 (Homo sapiens) (UniProt Q99759); experiment: Inhibition of MAP3K3 Lys2 labeling site in human A-375 cells at 5 uM by KiNativ Profiling analysis relative to control; format: cell-based
T3 sequence (whole entry): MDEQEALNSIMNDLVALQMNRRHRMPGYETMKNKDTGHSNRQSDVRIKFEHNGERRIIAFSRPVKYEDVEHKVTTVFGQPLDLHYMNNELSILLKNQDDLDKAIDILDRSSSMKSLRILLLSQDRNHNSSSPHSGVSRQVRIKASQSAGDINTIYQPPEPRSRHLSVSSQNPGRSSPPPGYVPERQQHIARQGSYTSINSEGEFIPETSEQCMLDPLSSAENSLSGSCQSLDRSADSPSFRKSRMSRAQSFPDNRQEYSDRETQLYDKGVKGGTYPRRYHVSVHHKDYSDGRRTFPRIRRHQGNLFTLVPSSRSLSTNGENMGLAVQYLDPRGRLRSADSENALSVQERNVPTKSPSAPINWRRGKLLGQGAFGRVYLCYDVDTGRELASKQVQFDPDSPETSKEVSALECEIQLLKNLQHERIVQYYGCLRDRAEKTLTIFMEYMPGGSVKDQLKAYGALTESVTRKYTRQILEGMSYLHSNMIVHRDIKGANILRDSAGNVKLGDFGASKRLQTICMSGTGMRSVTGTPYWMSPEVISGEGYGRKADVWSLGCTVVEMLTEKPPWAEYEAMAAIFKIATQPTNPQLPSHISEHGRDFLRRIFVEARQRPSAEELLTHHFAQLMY

[5] = target: Cyclin-dependent kinase 18 (Homo sapiens) (UniProt Q07002); experiment: Inhibition of PCTAIRE3 Lys1 labeling site harbouringSKLTENLVALKEIR in human A-375 cells at 0.5 uM by KiNativ Profiling analysis relative to control; format: cell-based
Sequence of Cyclin-dependent kinase 18 (Homo sapiens) (Q07002 whole entry): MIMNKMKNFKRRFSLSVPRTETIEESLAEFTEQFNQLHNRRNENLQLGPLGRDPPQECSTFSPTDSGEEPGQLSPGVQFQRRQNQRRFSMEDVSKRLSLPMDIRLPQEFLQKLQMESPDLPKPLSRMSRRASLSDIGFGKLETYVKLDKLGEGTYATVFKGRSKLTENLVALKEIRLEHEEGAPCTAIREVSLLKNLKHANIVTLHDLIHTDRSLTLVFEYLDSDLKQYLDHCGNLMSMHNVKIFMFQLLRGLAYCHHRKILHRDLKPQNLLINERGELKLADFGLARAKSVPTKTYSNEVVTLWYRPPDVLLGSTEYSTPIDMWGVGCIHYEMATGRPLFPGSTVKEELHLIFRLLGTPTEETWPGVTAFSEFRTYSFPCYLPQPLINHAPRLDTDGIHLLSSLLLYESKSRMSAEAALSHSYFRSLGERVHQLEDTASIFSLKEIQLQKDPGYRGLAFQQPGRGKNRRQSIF
Method in brief: (§1)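 Live A375 melanoma cells were treated with compound at 5 or 0.5 μM, then lysed. Lysates were labeled with a lysine-reactive ATP or ADP-biotin probe. Read-out was the compound's protection of kinase labeling sites from probe labeling (KiNativ).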

[6] = target: Cyclin-dependent kinase 18 (Homo sapiens) (UniProt Q07002); experiment: Inhibition of PCTAIRE3 Lys1 labeling site harbouring SKLTENLVALKEIRLEHEEGAPCTAIR in human A-375 cells at 0.5 uM by KiNativ Profiling analysis relative to control; format: cell-based; method in brief: as §1
[7] = target: T4, Serine/threonine-protein kinase ULK3 (Homo sapiens) (UniProt Q6PHR2); experiment: Inhibition of ULK3 Lys2 labeling site in human A-375 cells at 0.5 uM by KiNativ Profiling analysis relative to control; format: cell-based
T4 sequence (whole entry): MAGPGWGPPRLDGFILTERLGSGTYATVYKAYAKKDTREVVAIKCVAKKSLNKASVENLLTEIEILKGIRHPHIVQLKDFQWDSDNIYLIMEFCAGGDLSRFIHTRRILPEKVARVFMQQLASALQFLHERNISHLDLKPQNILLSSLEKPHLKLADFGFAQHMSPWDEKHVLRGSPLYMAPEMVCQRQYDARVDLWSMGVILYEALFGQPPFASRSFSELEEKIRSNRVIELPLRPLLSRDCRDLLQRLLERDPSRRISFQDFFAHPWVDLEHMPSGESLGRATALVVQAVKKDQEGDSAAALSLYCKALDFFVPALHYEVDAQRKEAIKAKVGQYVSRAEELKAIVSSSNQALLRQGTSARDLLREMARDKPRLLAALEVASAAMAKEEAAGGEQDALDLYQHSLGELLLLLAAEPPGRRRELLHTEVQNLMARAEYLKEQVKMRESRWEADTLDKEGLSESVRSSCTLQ

[8] = target: Cyclin-dependent kinase 9 (Homo sapiens) (UniProt P50750); experiment: Inhibition of CDK9 Lys2 labeling site in human A-375 cells at 0.05 uM by KiNativ Profiling analysis relative to control; format: cell-based
Sequence of Cyclin-dependent kinase 9 (Homo sapiens) (P50750 whole entry): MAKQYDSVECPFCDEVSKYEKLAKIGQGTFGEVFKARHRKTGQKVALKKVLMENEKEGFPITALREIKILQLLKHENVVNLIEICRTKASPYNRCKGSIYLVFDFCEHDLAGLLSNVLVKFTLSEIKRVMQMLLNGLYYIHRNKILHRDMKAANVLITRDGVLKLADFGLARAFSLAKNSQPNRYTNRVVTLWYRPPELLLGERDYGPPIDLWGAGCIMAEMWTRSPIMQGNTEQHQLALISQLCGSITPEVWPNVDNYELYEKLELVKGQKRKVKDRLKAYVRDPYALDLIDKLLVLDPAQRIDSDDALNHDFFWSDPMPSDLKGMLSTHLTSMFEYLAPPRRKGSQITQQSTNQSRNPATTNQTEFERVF

[9] = target: T2, DNA-PK/Ku70/Ku85 (Homo sapiens); experiment: Inhibition of DNAPK ATP labeling site harbouring KGGSWIQEINVAEKNWYPR in human A-375 cells at 0.05 uM by KiNativ Profiling analysis relative to control; format: cell-based
[10] = target: Glycogen synthase kinase-3 alpha (Homo sapiens) (UniProt P49840); experiment: Inhibition of GSK3A Lys2 labeling site in human A-375 cells at 0.05 uM by KiNativ Profiling analysis relative to control; format: cell-based
Sequence of Glycogen synthase kinase-3 alpha (Homo sapiens) (P49840 2-483 limits assumed): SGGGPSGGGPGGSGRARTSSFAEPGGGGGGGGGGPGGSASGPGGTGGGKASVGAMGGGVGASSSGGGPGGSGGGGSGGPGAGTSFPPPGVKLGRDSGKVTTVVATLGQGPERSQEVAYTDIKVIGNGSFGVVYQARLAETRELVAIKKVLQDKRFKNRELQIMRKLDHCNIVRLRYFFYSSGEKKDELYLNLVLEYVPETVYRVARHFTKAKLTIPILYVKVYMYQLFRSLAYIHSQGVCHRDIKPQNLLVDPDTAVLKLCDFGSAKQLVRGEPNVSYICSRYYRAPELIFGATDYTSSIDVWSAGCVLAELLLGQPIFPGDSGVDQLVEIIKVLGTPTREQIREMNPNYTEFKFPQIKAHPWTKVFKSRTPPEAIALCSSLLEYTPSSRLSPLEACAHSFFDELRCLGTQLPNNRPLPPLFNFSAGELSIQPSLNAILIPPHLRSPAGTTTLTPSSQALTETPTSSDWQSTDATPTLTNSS

[11] = target: Ribosomal protein S6 kinase alpha-3 (Homo sapiens) (UniProt P51812); experiment: Inhibition of RSK2 domain2 Protein Kinase Domain in human A-375 cells at 0.05 uM by KiNativ Profiling analysis relative to control; format: cell-based
Sequence of Ribosomal protein S6 kinase alpha-3 (Homo sapiens) (P51812 whole entry, the tested form may be a part): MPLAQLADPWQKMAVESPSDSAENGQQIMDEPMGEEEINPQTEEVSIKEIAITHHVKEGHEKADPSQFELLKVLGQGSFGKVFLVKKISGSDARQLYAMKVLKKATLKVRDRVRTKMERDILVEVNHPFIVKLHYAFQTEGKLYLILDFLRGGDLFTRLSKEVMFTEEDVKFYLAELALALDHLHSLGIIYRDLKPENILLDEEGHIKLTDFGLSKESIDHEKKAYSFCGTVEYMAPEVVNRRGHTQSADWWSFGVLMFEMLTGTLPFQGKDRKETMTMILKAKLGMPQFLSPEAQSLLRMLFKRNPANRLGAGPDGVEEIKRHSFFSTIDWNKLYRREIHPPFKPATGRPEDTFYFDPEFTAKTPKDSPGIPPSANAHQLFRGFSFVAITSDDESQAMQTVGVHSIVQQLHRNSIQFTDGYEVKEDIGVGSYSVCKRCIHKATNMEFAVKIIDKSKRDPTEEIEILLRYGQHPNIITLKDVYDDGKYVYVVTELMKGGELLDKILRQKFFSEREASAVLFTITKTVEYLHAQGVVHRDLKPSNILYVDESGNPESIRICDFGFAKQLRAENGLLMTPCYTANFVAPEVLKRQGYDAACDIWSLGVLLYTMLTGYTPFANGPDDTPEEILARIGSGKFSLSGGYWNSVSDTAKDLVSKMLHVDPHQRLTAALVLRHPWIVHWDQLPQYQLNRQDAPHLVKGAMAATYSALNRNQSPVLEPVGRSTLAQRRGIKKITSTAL

[12] = target: TRAF2 and NCK-interacting protein kinase (Homo sapiens) (UniProt Q9UKE5); experiment: Inhibition of ZC2/TNIK Lys2 labeling site in human A-375 cells at 0.05 uM by KiNativ Profiling analysis relative to control; format: cell-based
Sequence of TRAF2 and NCK-interacting protein kinase (Homo sapiens) (Q9UKE5 whole entry, looked up): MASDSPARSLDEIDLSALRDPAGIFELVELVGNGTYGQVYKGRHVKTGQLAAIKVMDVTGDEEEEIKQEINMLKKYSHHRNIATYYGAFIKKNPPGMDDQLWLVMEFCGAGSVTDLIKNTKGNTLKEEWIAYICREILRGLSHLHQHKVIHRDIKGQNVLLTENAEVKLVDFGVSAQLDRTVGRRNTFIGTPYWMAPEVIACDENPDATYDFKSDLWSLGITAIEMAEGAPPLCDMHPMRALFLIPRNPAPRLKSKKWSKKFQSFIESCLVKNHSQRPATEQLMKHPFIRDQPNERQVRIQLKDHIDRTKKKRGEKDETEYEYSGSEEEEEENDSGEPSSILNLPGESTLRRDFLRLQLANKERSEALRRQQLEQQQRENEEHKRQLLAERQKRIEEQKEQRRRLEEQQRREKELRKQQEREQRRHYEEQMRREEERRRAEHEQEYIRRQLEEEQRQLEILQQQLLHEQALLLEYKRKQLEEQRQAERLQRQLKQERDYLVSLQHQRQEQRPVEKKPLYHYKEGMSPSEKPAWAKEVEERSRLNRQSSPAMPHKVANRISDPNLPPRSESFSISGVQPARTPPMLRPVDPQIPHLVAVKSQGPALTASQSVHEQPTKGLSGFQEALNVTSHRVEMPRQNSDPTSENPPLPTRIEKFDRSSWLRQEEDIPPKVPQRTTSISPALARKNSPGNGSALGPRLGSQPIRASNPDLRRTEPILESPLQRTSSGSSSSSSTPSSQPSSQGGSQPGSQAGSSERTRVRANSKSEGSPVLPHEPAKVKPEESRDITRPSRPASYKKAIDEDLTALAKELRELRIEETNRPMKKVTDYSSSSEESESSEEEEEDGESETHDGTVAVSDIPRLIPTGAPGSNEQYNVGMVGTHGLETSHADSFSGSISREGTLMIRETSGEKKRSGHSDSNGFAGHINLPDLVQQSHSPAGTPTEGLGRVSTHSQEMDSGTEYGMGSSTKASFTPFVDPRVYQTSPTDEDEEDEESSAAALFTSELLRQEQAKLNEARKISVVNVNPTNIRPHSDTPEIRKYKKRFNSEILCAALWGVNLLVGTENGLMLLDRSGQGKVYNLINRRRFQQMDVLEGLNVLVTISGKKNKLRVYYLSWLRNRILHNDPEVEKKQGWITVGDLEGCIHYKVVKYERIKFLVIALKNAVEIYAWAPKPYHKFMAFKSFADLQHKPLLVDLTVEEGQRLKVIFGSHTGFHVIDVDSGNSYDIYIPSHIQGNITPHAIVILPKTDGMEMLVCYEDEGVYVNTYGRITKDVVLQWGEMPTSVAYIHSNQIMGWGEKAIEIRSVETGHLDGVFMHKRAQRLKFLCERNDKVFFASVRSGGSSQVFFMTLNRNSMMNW

[13] = target: Calcium/calmodulin-dependent protein kinase type 1 (Homo sapiens) (UniProt Q14012); experiment: Inhibition of CAMK1 alpha Lys1 labeling site in human Huh-7 cell lysate at 1 uM by KiNativ Profiling analysis relative to control; format: subcellular
Sequence of Calcium/calmodulin-dependent protein kinase type 1 (Homo sapiens) (Q14012 whole entry, looked up): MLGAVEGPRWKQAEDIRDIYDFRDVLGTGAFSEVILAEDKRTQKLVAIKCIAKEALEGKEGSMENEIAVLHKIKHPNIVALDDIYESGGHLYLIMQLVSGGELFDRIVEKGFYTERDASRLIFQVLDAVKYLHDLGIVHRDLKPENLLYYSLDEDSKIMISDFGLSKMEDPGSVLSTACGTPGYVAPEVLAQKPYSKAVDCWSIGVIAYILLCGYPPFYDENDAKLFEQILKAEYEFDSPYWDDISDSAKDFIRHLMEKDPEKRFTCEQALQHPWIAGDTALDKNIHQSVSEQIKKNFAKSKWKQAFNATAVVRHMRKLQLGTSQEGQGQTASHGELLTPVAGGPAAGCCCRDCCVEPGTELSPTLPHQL

Sequence of Proto-oncogene tyrosine-protein kinase Src (P12931 2-536 limits assumed): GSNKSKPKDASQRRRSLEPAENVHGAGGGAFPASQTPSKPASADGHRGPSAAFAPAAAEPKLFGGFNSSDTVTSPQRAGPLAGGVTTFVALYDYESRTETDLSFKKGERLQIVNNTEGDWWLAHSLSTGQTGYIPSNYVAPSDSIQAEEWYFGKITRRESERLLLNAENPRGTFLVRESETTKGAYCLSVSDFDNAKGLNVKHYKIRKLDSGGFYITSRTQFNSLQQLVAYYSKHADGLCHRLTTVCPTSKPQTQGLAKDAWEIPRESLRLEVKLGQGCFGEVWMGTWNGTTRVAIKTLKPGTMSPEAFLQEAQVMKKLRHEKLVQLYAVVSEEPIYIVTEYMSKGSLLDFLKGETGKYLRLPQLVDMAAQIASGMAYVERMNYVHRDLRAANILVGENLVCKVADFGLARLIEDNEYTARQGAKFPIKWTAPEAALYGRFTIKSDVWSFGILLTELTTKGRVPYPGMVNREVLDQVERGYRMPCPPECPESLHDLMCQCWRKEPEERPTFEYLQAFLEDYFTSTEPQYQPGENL

SMILES | inhibition [1] [%] | inhibition [2] [%] | inhibition [3] [%] | inhibition [4] [%] | inhibition [5] [%] | inhibition [6] [%] | inhibition [7] [%] | inhibition [8] [%] | inhibition [9] [%] | inhibition [10] [%] | inhibition [11] [%] | inhibition [12] [%] | inhibition [13] [%]
CCN1CCN(Cc2ccc(NC(=O)c3ccc(C)c(Oc4ccnc5[nH]ccc45)c3)cc2C(F)(F)F)CC1 | 89.6 | 31.4 | 17.1 | -4.8 | 31.7 | 6.9 | -2.5 | 15.4 | 6.7 | 0.3 | 3.1 | 32.6 | 
CNc1cc(Oc2cc(C(=O)Nc3cc(-n4cnc(C)c4)cc(C(F)(F)F)c3)ccc2C)ncn1 |  |  |  |  |  |  |  |  |  |  |  |  | 5
CNc1cc(Oc2cc(C(=O)Nc3cc(N4CCN(C)CC4)cc(C(F)(F)F)c3)ccc2C)ncn1 |  |  |  |  |  |  |  |  |  |  |  |  | 8.8
CCN1CCN(Cc2ccc(NC(=O)c3ccc(C)c(/C=C/c4cnc5[nH]ccc5c4OC)c3)cc2C(F)(F)F)CC1 | > 99 | 48.5 | 13.8 | 11.8 | 11.3 | 2.4 | 8.5 | 10.7 | -3.2 | 14.4 | -9.9 | 19.5 | 
